Measurements taken from ChEMBL document CHEMBL1240399 (Antimicrob Agents Chemother, 2010).
≈ marks a conversion by molar mass, not a printed value.

What was measured:
[1] = test system: Pseudomonas aeruginosa; test: Antibacterial activity against Pseudomonas aeruginosa NL68 expressing GES-13 beta lactamase; assay type: functional
[2] = test system: Escherichia coli; test: Antibacterial activity against Escherichia coli DH5alpha pB-ges-1; assay type: functional
[3] = test system: Escherichia coli; test: Antibacterial activity against Escherichia coli DH5alpha pB-ges-13 plasmid; assay type: functional
[4] = test system: Escherichia coli; test: Antibacterial activity against Escherichia coli DH5alpha; assay type: functional
[5] = test system: Escherichia coli; test: Antibacterial activity against Escherichia coli DH5alpha pB-ges-13 plasmid in presence of 2 ug/ml clavulanic acid; assay type: functional
[6] = test system: Escherichia coli; test: Antibacterial activity against Escherichia coli DH5alpha pB-ges-1in presence of 2 ug/ml clavulanic acid; assay type: functional
[7] = test system: Escherichia coli; test: Antibacterial activity against Escherichia coli DH5alpha in presence of 2 ug/ml clavulanic acid; assay type: functional
[8] = test system: Pseudomonas aeruginosa; test: Antibacterial activity against Pseudomonas aeruginosa NL68 expressing GES-13 beta lactamase in presence of 4 ug/ml Tazobactam; assay type: functional
[9] = test system: Pseudomonas aeruginosa; test: microbe, parasite or virus in culture; conditions: NL68
[10] = test system: Escherichia coli; test: microbe, parasite or virus in culture; conditions: DH5alpha
[11] = test system: Escherichia coli; test: microbe, parasite or virus in culture; conditions: DH5alpha; remark: listed apart in the source
[12] = test system: Escherichia coli; test: microbe, parasite or virus in culture; conditions: DH5alpha; remark: listed apart in the source
[13] = molecular target: Beta-lactamase GES-13 (Pseudomonas aeruginosa, UniProt D1MIX9); test: Inhibition of Pseudomonas aeruginosa GES-13 beta lactamase
Chain of Beta-lactamase GES-13 (D1MIX9 whole entry): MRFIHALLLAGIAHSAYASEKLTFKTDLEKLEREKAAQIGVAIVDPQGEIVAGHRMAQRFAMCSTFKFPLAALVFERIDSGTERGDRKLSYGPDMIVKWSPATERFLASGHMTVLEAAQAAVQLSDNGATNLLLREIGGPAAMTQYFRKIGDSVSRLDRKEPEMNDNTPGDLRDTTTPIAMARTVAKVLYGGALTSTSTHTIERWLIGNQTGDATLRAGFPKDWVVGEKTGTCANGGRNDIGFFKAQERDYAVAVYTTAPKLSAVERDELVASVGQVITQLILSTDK
How it was run: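 GES-13 purified from E. coli DH5α carrying pB-ges13: sonicated in 20 mM Tris pH 8.0, then Q-Sepharose and S-Sepharose chromatography, >95% pure by SDS-PAGE. Enzyme preincubated with a range of inhibitor concentrations for 3 min at 30°C. Residual hydrolysis of 100 μM cephalothin reporter followed spectrophotometrically. Value given as IC50.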

Row | SMILES | MIC [1] | MIC [2] | MIC [3] | MIC [4] | MIC [5] | MIC [6] | MIC [7] | MIC [8] | MIC [9] | MIC [10] | MIC [11] | MIC [12] | IC50 [13]
1 | CO/N=C(\C(=O)N[C@@H]1C(=O)N2C(C(=O)[O-])=C(C[N+]3(C)CCCC3)CS[C@H]12)c1csc(N)n1 | 64 µg/mL (≈ 133 µM) | 1 µg/mL (≈ 2.08 µM) | – | – | – | – | – | – | – | – | – | – | –
2 | CC1(C)S[C@@H]2[C@H](NC(=O)[C@H](N)c3ccc(O)cc3)C(=O)N2[C@H]1C(=O)O [AMOXICILLIN] | – | ≥ 512 µg/mL | ≥ 512 µg/mL | 2 µg/mL (≈ 5.47 µM) | 32 µg/mL | 64 µg/mL | 2 µg/mL | – | – | – | – | – | –
3 | C[C@H]1[C@H](NC(=O)/C(=N\OC(C)(C)C(=O)O)c2csc(N)n2)C(=O)N1S(=O)(=O)O [AZTREONAM] | – | 1 µg/mL (≈ 2.3 µM) | 8 µg/mL (≈ 18.4 µM) | – | – | – | – | – | – | – | – | – | –
4 | N[C@@H](C(=O)N[C@@H]1C(=O)N2C(C(=O)O)=C(Cl)CS[C@H]12)c1ccccc1 [CEFACLOR ANHYDROUS] | – | ≥ 512 µg/mL | ≥ 512 µg/mL | 4 µg/mL (≈ 10.9 µM) | – | – | – | – | – | – | – | – | –
5 | CO/N=C(\C(=O)N[C@@H]1C(=O)N2C(C(=O)O)=C(COC(C)=O)CS[C@H]12)c1csc(N)n1 [CEFOTAXIME] | – | 4 µg/mL (≈ 8.78 µM) | 8 µg/mL (≈ 17.6 µM) | 0.12 µg/mL (≈ 0.263 µM) | – | – | – | – | – | – | – | – | –
6 | CO[C@@]1(NC(=O)Cc2cccs2)C(=O)N2C(C(=O)O)=C(COC(N)=O)CS[C@@H]21 [CEFOXITIN] | – | 8 µg/mL (≈ 18.7 µM) | 8 µg/mL (≈ 18.7 µM) | 4 µg/mL (≈ 9.36 µM) | – | – | – | – | – | – | – | – | –
7 | CC(C)(O/N=C(\C(=O)N[C@@H]1C(=O)N2C(C(=O)[O-])=C(C[n+]3ccccc3)CS[C@H]12)c1csc(N)n1)C(=O)O [CEFTAZIDIME] | ≥ 512 µg/mL | 256 µg/mL (≈ 468 µM) | ≥ 512 µg/mL | 0.5 µg/mL (≈ 0.915 µM) | 16 µg/mL | 16 µg/mL | 0.5 µg/mL | 256 µg/mL | ≥ 512 µg/mL | 4 µg/mL (≈ 7.32 µM) | 16 µg/mL (≈ 29.3 µM) | 0.5 µg/mL (≈ 0.915 µM) | –
8 | CO/N=C(\C(=O)N[C@@H]1C(=O)N2C(C(=O)O)=C(CSc3nc(=O)c(O)nn3C)CS[C@H]12)c1csc(N)n1 [CEFTRIAXONE] | – | 16 µg/mL (≈ 28.9 µM) | 16 µg/mL (≈ 28.9 µM) | 0.12 µg/mL (≈ 0.216 µM) | – | – | – | – | – | – | – | – | –
9 | CO/N=C(\C(=O)N[C@@H]1C(=O)N2C(C(=O)O)=C(COC(N)=O)CS[C@H]12)c1ccco1 [CEFUROXIME] | – | ≥ 512 µg/mL | ≥ 512 µg/mL | 2 µg/mL (≈ 4.71 µM) | – | – | – | – | – | – | – | – | –
10 | C[C@@H](O)[C@H]1C(=O)N2C(C(=O)O)=C(SCCNC=N)C[C@H]12 [IMIPENEM ANHYDROUS] | 16 µg/mL (≈ 53.4 µM) | – | – | – | – | – | – | 16 µg/mL | – | – | – | – | 150 nM
11 | C[C@@H](O)[C@H]1C(=O)N2C(C(=O)O)=C(S[C@@H]3CN[C@H](C(=O)N(C)C)C3)[C@H](C)[C@H]12 [MEROPENEM] | 32 µg/mL (≈ 83.4 µM) | ≤ 0.06 µg/mL | ≤ 0.06 µg/mL | ≤ 0.06 µg/mL | – | – | – | – | – | – | – | – | –
12 | CCN1CCN(C(=O)N[C@@H](C(=O)N[C@@H]2C(=O)N3[C@@H]2SC(C)(C)[C@@H]3C(=O)O)c2ccccc2)C(=O)C1=O [PIPERACILLIN] | 256 µg/mL (≈ 495 µM) | 64 µg/mL (≈ 124 µM) | 64 µg/mL (≈ 124 µM) | 1 µg/mL (≈ 1.93 µM) | – | – | – | 128 µg/mL | – | 2 µg/mL (≈ 3.86 µM) | 16 µg/mL (≈ 30.9 µM) | 0.5 µg/mL (≈ 0.966 µM) | –
13 | CC1(C)S[C@@H]2[C@H](NC(=O)[C@H](C(=O)O)c3ccsc3)C(=O)N2[C@H]1C(=O)O [TICARCILLIN] | ≥ 512 µg/mL | ≥ 512 µg/mL | ≥ 512 µg/mL | 2 µg/mL (≈ 5.2 µM) | 16 µg/mL | 32 µg/mL | 2 µg/mL | – | ≥ 512 µg/mL | – | – | – | –
